Laboratory results taken from ChEMBL document CHEMBL1131183, “New 1alpha,25-dihydroxy-19-norvitamin D3 compounds of high biological activity: synthesis and biological evaluation of 2-hydroxymethyl, 2-methyl, and 2-methylene analogues” (1998).
Values joined by “and” are separate entries in the source; they are usually repeats but may differ in a detail not shown here. Equal entries are not always repeated.

What was measured:
[1] = species on record: Rattus norvegicus; assay: Support of intestinal calcium transport measured in vitamin D-deficient rats on a low-calcium diet(260); format: functional
Outline: (§1)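 Vitamin D-deficient weanling male rats, 0.47% Ca diet 1 week then 0.02% Ca diet 3 weeks, given 130 or 260 pmol ip daily for 7 days in 0.1 mL propylene glycol/ethanol 95:5; vehicle controls. Killed 24 h after last dose; everted sac of proximal 10 cm intestine, Ca by atomic absorption, expressed as serosal/mucosal ratio. ≥6 rats/group, mean ± SEM, t-test.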

[2] = species on record: Rattus norvegicus; assay: Support of intestinal calcium transport measured in vitamin D-deficient rats on a low-calcium diet(130); format: functional; outline: as §1
[3] = system: HL-60; assay: Induced differentiation of human promyelocyte HL-60 cells into monocytes; format: functional; details: read-out: ED50 (the source's name)
[4] = species on record: Rattus norvegicus; assay: Bone calcium mobilization measured in vitamin D-deficient rats on a low-calcium diet(260); format: functional, organism-based
Outline: (§2)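 Weanling male rats kept on 0.47% Ca diet 1 week, then 0.02% Ca diet 3 weeks; dosed ip daily for 7 days (130 or 260 pmol) in 0.1 mL propylene glycol/ethanol 95:5 during last week; vehicle controls. Serum Ca measured 24 h after last dose by atomic absorption with 0.1% LaCl3; rise in serum Ca taken as bone mobilization. ≥6 rats/group, mean ± SEM, Student's t-test.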

[5] = biological target: T1, Vitamin D3 receptor (Sus scrofa) (UniProt A3RGC1)
T1 sequence (whole entry): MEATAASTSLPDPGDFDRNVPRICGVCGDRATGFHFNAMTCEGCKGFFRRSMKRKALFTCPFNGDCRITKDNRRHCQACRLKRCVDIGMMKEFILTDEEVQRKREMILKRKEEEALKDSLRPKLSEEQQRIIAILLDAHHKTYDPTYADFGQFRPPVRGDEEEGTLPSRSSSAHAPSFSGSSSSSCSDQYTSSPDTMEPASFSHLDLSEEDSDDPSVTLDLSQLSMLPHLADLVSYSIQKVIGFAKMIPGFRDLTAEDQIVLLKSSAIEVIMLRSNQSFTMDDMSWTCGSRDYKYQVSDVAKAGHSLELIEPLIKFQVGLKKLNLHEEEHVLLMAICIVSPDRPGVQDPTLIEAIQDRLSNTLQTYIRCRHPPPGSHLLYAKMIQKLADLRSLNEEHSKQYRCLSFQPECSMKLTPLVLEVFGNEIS

[6] = species on record: Rattus norvegicus; assay: Bone calcium mobilization measured in vitamin D-deficient rats on a low-calcium diet(130); format: functional, organism-based; outline: as §2
[7] = biological target: T1, Vitamin D3 receptor (Sus scrofa); assay: Inhibition of 1-alpha,25-(OH)2D3 binding to porcine intestinal vitamin D receptor
Outline: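 Porcine intestinal nuclear extract, 0.1 mg protein (200 fmol binding activity) per tube, incubated with 10 000 cpm 1α,25-(OH)2[26,27-3H]D3 plus graded unlabelled standard or analogue in ethanol, 4 h room temperature with shaking. Bound label captured on hydroxyapatite, washed with TE/5% Triton, counted by scintillation. ED50 = concentration displacing 50% of label, from dose-response curves; triplicate on two occasions.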

| EC50 [3] | ED50 [5] | EC50 ([3]; Homo sapiens, HL-60) | ED50 [7] | Compound | Ca2+ transport S/M [1] | Ca2+ transport S/M [2] | Serum Ca2+ [4] | Serum Ca2+ [6] |
| --- | --- | --- | --- | --- | --- | --- | --- | --- |
| 8 nM |  |  |  | CC1[C@H](O)CC(=C/C=C2\CCC[C@]3(C)[C@@H]([C@H](C)CCCC(C)(C)O)CC[C@@H]23)C[C@H]1O (stereo partly specified) [listing 2 of 3 here] | 3 | 4.4 |  |  |
| 0.07 nM |  |  |  | CC1[C@H](O)CC(=C/C=C2\CCC[C@]3(C)[C@@H]([C@@H](C)CCCC(C)(C)O)CC[C@@H]23)C[C@H]1O (stereo partly specified) [listing 1 of 3 here] | 8.4 | 12.9 |  |  |
|  | 0.4 nM and 0.5 nM |  |  | CC1[C@H](O)CC(=C/C=C2\CCC[C@]3(C)[C@@H]([C@@H](C)CCCC(C)(C)O)CC[C@@H]23)C[C@H]1O (stereo partly specified) [listing 2 of 3 here] |  |  | 10.3 and 4.4 | 8.3 and 4.4 |
| 0.08 nM |  |  |  | CC1[C@H](O)CC(=C/C=C2\CCC[C@]3(C)[C@@H]([C@H](C)CCCC(C)(C)O)CC[C@@H]23)C[C@H]1O (stereo partly specified) [listing 3 of 3 here] | 5.3 | 4.3 |  |  |
| 0.7 nM |  |  |  | CC1[C@H](O)CC(=C/C=C2\CCC[C@]3(C)[C@@H]([C@@H](C)CCCC(C)(C)O)CC[C@@H]23)C[C@H]1O (stereo partly specified) [listing 3 of 3 here] | 3.8 | 2.9 |  |  |
|  |  | 20 nM |  | C[C@H](CCCC(C)(C)O)[C@H]1CC[C@H]2/C(=C/C=C3C[C@@H](O)C(CO)[C@H](O)C3)CCC[C@]12C (stereo partly specified) |  |  |  |  |
| 4.5 nM |  |  |  | C[C@@H](CCCC(C)(C)O)[C@H]1CC[C@H]2/C(=C/C=C3C[C@@H](O)C(CO)[C@H](O)C3)CCC[C@]12C (stereo partly specified) [listing 3 of 3 here] | 3.5 | 3.5 |  |  |

More lines, now with the values behind:

| Compound | EC50 [3] | ED50 [5] | EC50 ([3]; Homo sapiens, HL-60) | ED50 [7] | Ca2+ transport S/M [1] | Ca2+ transport S/M [2] | Serum Ca2+ [4] | Serum Ca2+ [6] |
| --- | --- | --- | --- | --- | --- | --- | --- | --- |
| C[C@@H](CCCC(C)(C)O)[C@H]1CC[C@H]2/C(=C/C=C3C[C@@H](O)C(CO)[C@H](O)C3)CCC[C@]12C (stereo partly specified) [listing 1 of 3 here] | 2 nM |  |  |  | 5.8 | 5 |  |  |
| C=C1[C@H](O)CC(=C/C=C2\CCC[C@]3(C)[C@@H]([C@@H](C)CCCC(C)(C)O)CC[C@@H]23)C[C@H]1O [DP001] |  | 0.1 nM | 0.15 nM |  | 4.6 | 5.8 | 14.4 | 13.8 |
| CC1[C@H](O)CC(=C/C=C2\CCC[C@]3(C)[C@@H]([C@H](C)CCCC(C)(C)O)CC[C@@H]23)C[C@H]1O (stereo partly specified) [listing 1 of 3 here] |  |  |  |  |  |  | 3.8 and 5.8 | 4.1 and 4.8 |
| C=C1/C(=C\C=C2/CCC[C@]3(C)[C@@H]([C@H](C)CCCC(C)(C)O)CC[C@@H]23)C[C@@H](O)C[C@@H]1O [CALCITRIOL] |  |  |  | 0.09 nM | 6.2 and 5.6 and 4.6 and 6.6 |  | 6.6 [middle of 4 runs] |  |
| C=C1[C@H](O)CC(=C/C=C2\CCC[C@]3(C)[C@@H]([C@H](C)CCCC(C)(C)O)CC[C@@H]23)C[C@H]1O |  | 0.12 nM | 4.2 nM |  | 4.9 | 5.3 | 9.6 | 9.9 |
| C[C@@H](CCCC(C)(C)O)[C@H]1CC[C@H]2/C(=C/C=C3C[C@@H](O)C(CO)[C@H](O)C3)CCC[C@]12C (stereo partly specified) [listing 2 of 3 here] |  |  |  |  |  |  | 3.5 and 3.9 | 3.6 and 4 |
